The source of these data is paper PMC8052682 (Chemical communications (Cambridge, England), 2021).

The test system of assay [1] is MDA-MB-231 breast carcinoma cells. The experiment in a line: Wound-healing. In kind it is cell-based. Conditions: wound-healing assay, 20-hour time span, six biological replicates. An outline of the steps: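 Scratch-wound migration of MDA-MB-231 breast carcinoma cells followed over 20 h with test compounds (a glycopeptide, a peptide, or heparin) at several concentrations. Migration was scored as relative migration, and the concentration giving maximal inhibition of migration was noted.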

The test system of another assay is integrin. Particulars: ref [3], [20]; cited from earlier work.

As to heparin, the “concentration at which maximal inhibitory effect on migration is reached” value in assay [1] amounted to 6 µM. Besides, in the assay on integrin, the “integrin binding relative to heparan sulfate (in words)” value is “binds more tightly with integrin than heparan sulfate”.
